Compound activity: PubChem, Johns Hopkins Ion Channel Center
TRPC6 activator = activators of mouse TRPC6 channel | HEK293-TRPC6 membrane potential dye fluorescence; stronger effect = higher value | AID 2550 | 0.13% of 310,000 active | B-score at 10 µM;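 active = B-score of the integrated fluorescence ratio above library mean plus 3 SD, and starting fluorescence ratio within library mean plus 5 SD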;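 note: higher score means more depolarization so channel activation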
TRPC4 agonist = activators of mouse TRPC4 channel. HEK293 TRPC4beta/mu-opioid, Fluo4 calcium fluorescence; stronger effect = higher value. B-score at 10 µM. 0.49% of 310,000 active. AID 2237;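 active = B-score above 5 SD of library B-scores, and initial fluorescence ratio not above library mean plus 5 SD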;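 note: positive B-score marks a calcium rise read as TRPC4 activation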
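Material: HEK293 stable line with TRPC4beta plus mu-opioid receptor; technique: Fluo4 calcium-sensitive dye fluorescence, kinetic, 1 Hz baseline; timing: Fluo4 dye loading 45 min at room temperature, 110 s recording; controls: assay buffer as low control, maximal DAMGO as high control; read-out: integrated baseline-normalised fluorescence ratio, converted to per-well B score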
TRPC4 potent = allosteric potentiators of mouse TRPC4 channel | 0.42% of 310,000 active | B-score at 10 µM | HEK293 TRPC4beta/mu-opioid, DAMGO EC20, Fluo-4 Ca2+ flux; stronger effect = higher value;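 active = B-score of calcium response area above 5 SD of library B-scores, with initial fluorescence ratio within 5 SD of library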;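 note: B-score of integrated fluorescence ratio over time as area under calcium response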
Kir21 block = blocks the mouse Kir2.1 inward-rectifier potassium channel. HEK293-Kir2.1, FluxOR thallium flux fluorescence; stronger effect = lower value. 0.85% of 310,000 active. AID 1672. B-score at 10 µM. P35561;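 active = fluorescence ratio B-score at or below minus 3 SD of library scores, with starting-brightness B-score within 2 SD, cut at about -4.2 in these data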;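 note: channel flux triggered by added potassium and thallium sulfate stimulus; B-score of peak minus minimum fluorescence over baseline after thallium stimulus; more negative B-score means stronger Kir2.1 block with less thallium influx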
TRPC4 inh = TRPC4 (mouse) channel inhibition; 0.39% of 300,000 active; Q9QUQ5; B-score at 10 µM; HEK293 TRPC4beta/mu-opioid, DAMGO-evoked Fluo4 calcium flux; stronger effect = lower value; AID 2247;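 active = B-score over 3 SD under the library average, no early fluorescence shift, positive overall ratio signal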
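Assay system: HEK293 cells with stable TRPC4beta plus mu-opioid receptor expression; Probe or stimulus: DAMGO in two steps, submaximal then maximal; Dosing: single-point compound dosing; Measured by: Fluo4 calcium-dye fluorescence, kinetic read; Read-out basis: B score from integrated Fluo4 fluorescence ratio.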
TRPC6 inh = blocks the mouse TRPC6 cation channel; 1.1% of 310,000 active; HEK293-TRPC6, membrane potential dye, ACh-evoked depolarization; stronger effect = lower value; Q61143; B-score at 10 µM;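 active = B-score under library mean minus 3 SD, initial fluorescence not abnormally high, positive integrated signal ratio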;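 note: B-score derived from integrated fluorescence ratio over the kinetic read; more negative B-score means stronger inhibition of depolarization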
TRPC4 sel inh 2 = second selectivity test of TRPC6 inhibitors: effect on mouse TRPC4; HEK293 TRPC4/MOR, membrane potential dye fluorescence; channel activated by saturating DAMGO dose; 42% of 920 active; shares compounds with TRPC6 inh; AID 2776; inhibition, % at 10 µM;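 active = compounds whose fluorescence signal differed from control wells by over 3 SD, either direction, in both duplicate plates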
TRPC4 spec = selectivity of TRPC6 inhibitors: effect on mouse TRPC4. HEK293 TRPC4/mu-opioid, membrane potential fluorescence. 61% of 920 active. activity change, negative = inhibition, % at 10 µM. shares compounds with TRPC6 inh;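 active = rise or fall in signal beyond 3 SD of buffer-only wells in both replicate plates, either sign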;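 note: integrated kinetic ratio of fluorescence range over baseline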
HEK293 MPD ctr 2-1 = second counter-screen for TRPC6 inhibitors: parental HEK293 cells | shares compounds with TRPC6 inh | parental HEK293 membrane potential dye fluorescence; maximal acetylcholine challenge after compound addition | signal change vs control, % at 10 µM | 31% of 920 active;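 active = membrane potential signal moving either way by over 3 SD of the maximum-effect control, in both duplicate plates, meaning non-specific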
HEK293 MPD ctr-1 = counter-screen for TRPC6 inhibitors: effect in parental HEK293 cells; 60% of 920 active; AID 2780; parental HEK293 membrane potential dye fluorescence; membrane potential signal change, % at 10 µM; shares compounds with TRPC6 inh;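 active = membrane potential signal shifting up or down by more than 3 SD of buffer-only wells, on both duplicate plates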
HEK293 MPD ctr-2 = checks TRPC6 modulator effects in parental HEK293 cells; membrane potential signal change, % at 10 µM; shares compounds with TRPC6 inh; 51% of 2,400 active; membrane potential dye fluorescence;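 active = membrane potential signal moves up or down beyond 5 SD from buffer-only wells, on both duplicate plates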
HEK293 MPD ctr 2-2 = second counter-screen for TRPC6 modulators: effect in parental HEK293 cells | shares compounds with TRPC6 inh | membrane potential dye fluorescence; after compound, maximal acetylcholine stimulation | inhibition, % at 10 µM | 14% of 2,400 active | AID 488926;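 active = membrane potential signal drops by more than 5 SD from the mean control signal, in both duplicate plates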;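 note: plate controls were acetylcholine ECmax control wells for no effect and buffer only wells for full effect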
TRPC4/MOR mod = tests whether TRPC6 modulators also affect mouse TRPC4 | percent change from control (negative = decrease, positive = increase), % at 10 µM | 69% of 2,400 active | shares compounds with TRPC6 inh | HEK293 TRPC4/mu-opioid, membrane potential fluorescence;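 active = membrane potential signal moved up or down beyond 5 SD of buffer control wells, in both duplicate plates, actives on both sides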;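 note: plate controls were assay buffer wells for no effect and DAMGO maximal-effect wells for full effect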
TRPC4/MOR inh 2 = mouse TRPC4 off-target activity of TRPC6 modulators, second screen; shares compounds with TRPC6 inh; HEK293 TRPC4/mu-opioid, membrane potential dye fluorescence; stimulated with maximal-effect DAMGO; inhibition, % at 10 µM; 55% of 2,400 active; AID 488928;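 active = drop in membrane potential signal beyond 5 SD of the control wells in both duplicate plates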;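 note: TRPC4 counter screen for TRPC6 hits run under conditions tuned for TRPC6 not TRPC4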
TRPC6 block conf = mouse TRPC6 inhibitor confirmation; shares compounds with TRPC6 inh; HEK293-TRPC6, membrane potential dye, ACh-evoked depolarization; inhibition, % at 10 µM; 43% of 3,300 active;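 active = fluorescence ratio falls more than 5 SD below the full-stimulation control mean, in both duplicate runs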;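 note: integrated fluorescence ratio of peak minus minimum over baseline after agonist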
TRPC6 act confirm = confirmation of mouse TRPC6 activators; shares compounds with TRPC6 inh; HEK293-TRPC6 membrane potential dye fluorescence, FDSS; activation, % at 10 µM; 11% of 2,800 active; AID 488961;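 active = ratio signal rise beyond 5 SD above unstimulated control wells' mean, seen in both duplicate runs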;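 note: plate controls were buffer EC0 wells for no effect and acetylcholine ECmax response for full effect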
The depositor's hits bear a star; i = inactive; / = not tested or not shown. A selection: hits, their analogues and other compounds. The true share with any hit is near 2.9%.

SMILES	TRPC6 activator	TRPC4 agonist	TRPC4 potent	Kir21 block	TRPC4 inh	TRPC6 inh	HEK293 MPD ctr-2	HEK293 MPD ctr 2-2	TRPC4/MOR mod	TRPC4/MOR inh 2	TRPC6 block conf	TRPC6 act confirm	others
CN(C)CCCN(C(=O)c1cc2ccccc2oc1=O)c1nc2c(F)cccc2s1	i	i	i	-0.69	i	-6.5*	i	i	-22%*	88%*	70%*	i
Cc1ccc(NC(=O)CN(C)C(=O)C(C)OC(=O)c2ccccc2NCCO)cc1 (stereo unspecified)	i	i	i	-0.99	i	i	/	/	/	/	/	/
COc1cc2c(cc1OC)C1(NCC2)C(=O)Nc2ccccc21 (stereo unspecified)	i	i	i	-0.75	i	i	/	/	/	/	/	/
Cc1ccc(C(=O)N2CCN(c3ncnc4c(C)csc34)CC2)cc1	i	i	i	1.4	i	i	/	/	/	/	/	/
Cc1oc(-c2cccc(Cl)c2)nc1CN1CCC(C(=O)NCc2ccco2)CC1	i	i	i	0.09	i	i	/	/	/	/	/	/
O=S(=O)(c1ccc(F)cc1)N1CCN=C1SCc1cccnc1	i	i	i	-3.6	i	i	/	/	/	/	/	/
CCN(C(=O)C(C)OC(=O)CCCNC(=O)c1ccc(Cl)cc1)c1ccccc1 (stereo unspecified)	i	i	i	-0.01	i	i	/	/	/	/	/	/
CCN(CC)CCNc1ccnc2cc(Cl)ccc12	i	i	i	0.87	i	-12*	-333%*	70%*	-50%*	71%*	73%*	i
Cc1cccn2c(=O)c(/C=C(\C#N)C(=O)NC3CCS(=O)(=O)C3)c(N3CC(C)OC(C)C3)nc12 (stereo unspecified)	i	i	i	-0.05	i	-5*	i	i	-14%*	i	i	i
Cc1ccc(-c2c[n+]3c(n2-c2ccccc2)SCC3)cc1	i	i	i	0.15	i	-5.4*	i	i	-11%*	i	i	i
c1ccc2c(NCC3CCCO3)nc(N3CCOCC3)nc2c1 (stereo unspecified)	i	i	i	-0.7	i	i	/	/	/	/	/	/
CCN(CC)CCN1c2ccccc2Sc2ccccc21	i	i	i	-4.7*	-6*	-6.2*	92%*	i	49%*	64%*	55%*	/
N=c1c2c(n(Cc3ccccc3)c3c1CCC3)CCC2	i	i	i	0.6	-6*	-7.6*	/	/	/	/	65%*	i	TRPC4 sel inh 2=68%*;TRPC4 spec=-24%*;HEK293 MPD ctr 2-1=20%*;HEK293 MPD ctr-1=-394%*
C/C(=N/NC(=S)Nc1cccc(C)c1)c1cccc([N+](=O)[O-])c1	i	i	i	0.34	i	-5.3*	i	i	i	30%*	i	i
CCc1[nH]nc(C(=O)NC2CCCN(Cc3ccccc3F)C2)c1C (stereo unspecified)	i	i	i	0.56	i	i	/	/	/	/	/	/
COc1ccc(CC2(CO)CCN(C(C)COc3ccccc3)CC2)cc1 (stereo unspecified)	i	i	i	-0.93	i	i	/	/	/	/	/	/
O=[N+]([O-])c1cc([N+](=O)[O-])c2c(=Nc3ccccc3)n(-c3ccccc3)n(O)c2c1	i	i	i	-0.25	i	-7.2*	/	/	/	/	i	i	TRPC4 sel inh 2=50%*;TRPC4 spec=-13%*;HEK293 MPD ctr 2-1=i;HEK293 MPD ctr-1=-184%*
CCc1ccc(NC(=O)COc2ccc3c(c2)OCO3)cc1	i	i	i	-0.38	i	i	/	/	/	/	/	/
Cc1cc2nc3ccc(N(C)C)cc3nc2cc1N	i	i	i	-3.1	i	-6.4*	-82%*	i	-42%*	i	i	i
CCOC(=O)Cc1nnc(NC(=O)CSc2ncc(-c3ccccc3)nn2)s1	i	i	i	-0.46	i	i	/	/	/	/	/	/
CC1CCN(Cc2ccc(NC(=O)C3CCN(c4nnc(-n5cccc5)s4)CC3)cc2)CC1	i	i	i	-1.1	i	-7.8*	/	/	/	/	i	i	TRPC4 sel inh 2=71%*;TRPC4 spec=i;HEK293 MPD ctr 2-1=i;HEK293 MPD ctr-1=i
COc1cc2c(cc1O)CC[n+]1cc3c(OC)c(OC)ccc3cc1-2	i	i	i	-0.08	i	-7.4*	/	/	/	/	i	i	TRPC4 sel inh 2=i;TRPC4 spec=-9.5%*;HEK293 MPD ctr 2-1=-66%*;HEK293 MPD ctr-1=i
O=C(CCCN1CCC(C(=O)c2ccc(F)cc2)CC1)c1ccc(F)cc1	i	i	i	-0.31	i	i	/	/	/	/	/	/
CCOC(=O)c1ccc2ncc(C(=O)OCC)c(NCCN(C)C)c2c1	i	i	i	-1.9	i	-9.5*	/	/	/	/	i	i	TRPC4 sel inh 2=i;TRPC4 spec=-19%*;HEK293 MPD ctr 2-1=i;HEK293 MPD ctr-1=-296%*
O=C(NC1CC2CCCC(C1)N2C(=S)Nc1ccccc1)C1CC1 (stereo unspecified)	i	i	i	1.2	i	i	/	/	/	/	/	/
